What was measured:
Plasmodium falciparum [1] = assay: Growth inhibition of chloroquine-resistant Plasmodium falciparum FcB1 at 1 uM; assay type: functional
Plasmodium falciparum [2] = assay: Antimalarial activity against chloroquine-resistant Plasmodium falciparum FcB1; assay type: functional, organism-based
How it was run: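 P. falciparum FcB1 (chloroquine-resistant) growth inhibition; IC50 reported as mean ± SD of two to three independent experiments.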

MRC5 [3] = assay: Relative antimalarial activity to cytotoxicity as selectivity index (CC50/IC50); assay type: functional
MRC5 [4] = assay: Cytotoxicity against human diploid embryonic lung MRC5 cells by colorimetric MTT assay; assay type: functional
How it was run: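 Human MRC5 cells were used, with the value reported as CC50 in µM. Results are given as the mean ± SD of two to three independent experiments.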

## COc1ccc(O)c(/C=N/NC(=O)Cc2ccccc2)c1
Plasmodium falciparum [1]
  inhibition at 1 µM: 45%

## CCN(CC)c1ccc(/C=N/NC(=O)c2ccc(O)cc2)c(O)c1
Plasmodium falciparum [1]
  inhibition at 1 µM: 12%

## CCN(CC)c1ccc(/C=N/NC(=O)c2ccc(Cl)cc2)c(O)c1
Plasmodium falciparum [1]
  inhibition at 1 µM: 45%

## COc1cccc(/C=N/NC(C)=O)c1O
Plasmodium falciparum [1]
  inhibition at 1 µM: 33%

## CCN(CC)c1ccc(/C=N/NC(=O)c2ccccc2)c(O)c1
Plasmodium falciparum [2]
  IC50: 1100 nM
MRC5 [3]
  Ratio CC50/IC50: 1
MRC5 [4]
  CC50: 1.1 µM
Plasmodium falciparum [1]
  inhibition at 1 µM: 60%

## COc1ccc(C(=O)N/N=C/c2ccc(OC)cc2O)cc1
Plasmodium falciparum [1]
  inhibition at 1 µM: 9%

## COc1ccc(C(=O)N/N=C/c2cccc(O)c2O)cc1
Plasmodium falciparum [1]
  inhibition at 1 µM: 21%

## COc1ccc(/C=N/NC(=O)c2ccc([N+](=O)[O-])cc2)c(O)c1
Plasmodium falciparum [1]
  inhibition at 1 µM: 45%

## COc1cccc(/C=N/NC(=O)c2ccc([N+](=O)[O-])cc2)c1O
Plasmodium falciparum [1]
  inhibition at 1 µM: 32%

## COc1ccc(C(=O)N/N=C/c2cc(C(C)(C)C)ccc2O)cc1
Plasmodium falciparum [2]
  IC50: 2300 nM
MRC5 [4]
  CC50: > 100 µM
Plasmodium falciparum [1]
  inhibition at 1 µM: 53%

## O=C(N/N=C/c1cc(O)ccc1O)c1cccnc1
Plasmodium falciparum [1]
  inhibition at 1 µM: 7%

## COc1ccc(O)c(/C=N/NC(=O)c2ccco2)c1
Plasmodium falciparum [1]
  inhibition at 1 µM: 33%

## COc1ccc(C(=O)N/N=C/c2cc(O)ccc2O)cc1
Plasmodium falciparum [1]
  inhibition at 1 µM: 39%

## CC(C)(C)c1ccc(C(=O)N/N=C/c2cc(O)ccc2O)cc1
Plasmodium falciparum [1]
  inhibition at 1 µM: 38%

## COc1ccc(O)c(/C=N/NC(=O)c2ccncc2)c1
Plasmodium falciparum [1]
  inhibition at 1 µM: 34%

## COc1ccc(O)c(/C=N/NC(=O)c2ccccc2)c1
Plasmodium falciparum [1]
  inhibition at 1 µM: 38%

## O=C(N/N=C/c1cc(O)ccc1O)c1ccncc1
Plasmodium falciparum [1]
  inhibition at 1 µM: 26%

## O=C(N/N=C/c1cc(O)ccc1O)c1cccs1
Plasmodium falciparum [1]
  inhibition at 1 µM: 19%

## Cc1ccc(O)c(/C=N/NC(=O)c2ccc(C(C)(C)C)cc2)c1
Plasmodium falciparum [2]
  IC50: 2200 nM
MRC5 [3]
  Ratio CC50/IC50: 7.4
MRC5 [4]
  CC50: 16.3 µM
Plasmodium falciparum [1]
  inhibition at 1 µM: 65%

## O=C(N/N=C/c1cc(O)ccc1O)c1ccccc1
Plasmodium falciparum [1]
  inhibition at 1 µM: 0%

## CCN(CC)c1ccc(/C=N/NC(=O)c2cccnc2)c(O)c1
Plasmodium falciparum [1]
  inhibition at 1 µM: 2%

## O=C(N/N=C/c1ccccc1O)c1ccc(O)cc1
Plasmodium falciparum [1]
  inhibition at 1 µM: 11%

## CCN(CC)c1ccc(/C=N/NC(=O)c2cccs2)c(O)c1
Plasmodium falciparum [1]
  inhibition at 1 µM: 37%

## O=C(N/N=C/c1ccccc1O)c1ccc(Cl)cc1
Plasmodium falciparum [1]
  inhibition at 1 µM: 25%

## CCN(CC)c1ccc(/C=N/NC(=O)c2ccc(OC)cc2)c(O)c1
Plasmodium falciparum [1]
  inhibition at 1 µM: 39%

## COc1ccc(O)c(/C=N/NC(=O)c2cccs2)c1
Plasmodium falciparum [1]
  inhibition at 1 µM: 24%

## COc1ccc(/C=N/NC(=O)c2ccc(O)cc2)c(O)c1
Plasmodium falciparum [1]
  inhibition at 1 µM: 14%

## O=C(Cc1ccccc1)N/N=C/c1cc(O)ccc1O
Plasmodium falciparum [1]
  inhibition at 1 µM: 4%

## COc1ccc(/C=N/NC(C)=O)c(O)c1
Plasmodium falciparum [1]
  inhibition at 1 µM: 4%

## COc1ccc(/C=N/NC(=O)c2ccco2)c(O)c1
Plasmodium falciparum [1]
  inhibition at 1 µM: 45%

## CCN(CC)c1ccc(/C=N/NC(=O)c2ccco2)c(O)c1
Plasmodium falciparum [1]
  inhibition at 1 µM: 23%

## COc1ccc(/C=N/NC(=O)c2ccncc2)c(O)c1
Plasmodium falciparum [1]
  inhibition at 1 µM: 35%

## CCN(CC)c1ccc(/C=N/NC(C)=O)c(O)c1
Plasmodium falciparum [1]
  inhibition at 1 µM: 34%

## CC(=O)N/N=C/c1cccc(O)c1O
Plasmodium falciparum [1]
  inhibition at 1 µM: 29%

## COc1cccc(/C=N/NC(=O)c2ccco2)c1O
Plasmodium falciparum [1]
  inhibition at 1 µM: 41%

## COc1ccc(O)c(/C=N/NC(=O)c2cccnc2)c1
Plasmodium falciparum [1]
  inhibition at 1 µM: 24%

## COc1cccc(/C=N/NC(=O)c2ccc(Cl)cc2)c1O
Plasmodium falciparum [1]
  inhibition at 1 µM: 36%

## CC(C)(C)c1ccc(O)c(/C=N/NC(=O)c2cccs2)c1
Plasmodium falciparum [2]
  IC50: 1600 nM
MRC5 [3]
  Ratio CC50/IC50: 7.5
MRC5 [4]
  CC50: 12 µM
Plasmodium falciparum [1]
  inhibition at 1 µM: 52%

## O=C(N/N=C/c1ccccc1O)c1cccs1
Plasmodium falciparum [1]
  inhibition at 1 µM: 13%

## O=C(N/N=C/c1cccc(O)c1O)c1cccs1
Plasmodium falciparum [1]
  inhibition at 1 µM: 29%

## COc1cccc(/C=N/NC(=O)Cc2ccccc2)c1O
Plasmodium falciparum [1]
  inhibition at 1 µM: 30%

## O=C(N/N=C/c1ccc(O)cc1O)c1ccc([N+](=O)[O-])cc1
Plasmodium falciparum [1]
  inhibition at 1 µM: 18%

## COc1cccc(/C=N/NC(=O)c2ccc(C(C)(C)C)cc2)c1O
Plasmodium falciparum [1]
  inhibition at 1 µM: 39%

## COc1cccc(/C=N/NC(=O)c2cccs2)c1O
Plasmodium falciparum [1]
  inhibition at 1 µM: 16%

## O=C(N/N=C/c1cc(O)ccc1O)c1ccco1
Plasmodium falciparum [1]
  inhibition at 1 µM: 21%

## CC(C)(C)c1ccc(O)c(/C=N/NC(=O)c2ccc(Cl)cc2)c1
Plasmodium falciparum [2]
  IC50: 2900 nM
MRC5 [3]
  Ratio CC50/IC50: 1
MRC5 [4]
  CC50: 3.6 µM
Plasmodium falciparum [1]
  inhibition at 1 µM: 69%

## COc1ccc(/C=N/NC(=O)c2cccs2)c(O)c1
Plasmodium falciparum [1]
  inhibition at 1 µM: 24%

## O=C(N/N=C/c1cc(O)ccc1O)c1ccc([N+](=O)[O-])cc1
Plasmodium falciparum [1]
  inhibition at 1 µM: 28%

## COc1cccc(/C=N/NC(=O)c2ccc(O)cc2)c1O
Plasmodium falciparum [1]
  inhibition at 1 µM: 16%

## CC(C)(C)c1ccc(C(=O)N/N=C/c2cccc(O)c2O)cc1
Plasmodium falciparum [1]
  inhibition at 1 µM: 41%

## COc1ccc(/C=N/NC(=O)Cc2ccccc2)c(O)c1
Plasmodium falciparum [1]
  inhibition at 1 µM: 41%

## COc1cccc(/C=N/NC(=O)c2ccccc2)c1O
Plasmodium falciparum [1]
  inhibition at 1 µM: 10%

## O=C(N/N=C/c1cccc(O)c1O)c1ccc(O)cc1
Plasmodium falciparum [1]
  inhibition at 1 µM: 20%

## O=C(N/N=C/c1ccc(O)cc1O)c1cccs1
Plasmodium falciparum [1]
  inhibition at 1 µM: 13%

## O=C(N/N=C/c1ccc(O)cc1O)c1ccc(O)cc1
Plasmodium falciparum [1]
  inhibition at 1 µM: 15%

## COc1cccc(/C=N/NC(=O)c2ccncc2)c1O
Plasmodium falciparum [1]
  inhibition at 1 µM: 43%

## O=C(N/N=C/c1cccc(O)c1O)c1ccc([N+](=O)[O-])cc1
Plasmodium falciparum [1]
  inhibition at 1 µM: 24%

## O=C(N/N=C/c1ccc(O)cc1O)c1cccnc1
Plasmodium falciparum [1]
  inhibition at 1 µM: 23%

## CCN(CC)c1ccc(/C=N/NC(=O)c2ccc(C(C)(C)C)cc2)c(O)c1
Plasmodium falciparum [2]
  IC50: 900 nM
MRC5 [3]
  Ratio CC50/IC50: 1
MRC5 [4]
  CC50: 1.1 µM
Plasmodium falciparum [1]
  inhibition at 1 µM: 73%

## O=C(N/N=C/c1cc(O)ccc1O)c1ccc(Cl)cc1
Plasmodium falciparum [1]
  inhibition at 1 µM: 25%

## O=C(N/N=C/c1ccccc1O)c1ccc([N+](=O)[O-])cc1
Plasmodium falciparum [1]
  inhibition at 1 µM: 4%

## O=C(Cc1ccccc1)N/N=C/c1ccccc1O
Plasmodium falciparum [1]
  inhibition at 1 µM: 27%

## CC(C)(C)c1ccc(O)c(/C=N/NC(=O)c2ccccc2)c1
Plasmodium falciparum [2]
  IC50: 1300 nM
MRC5 [3]
  Ratio CC50/IC50: 2
MRC5 [4]
  CC50: 2.6 µM
Plasmodium falciparum [1]
  inhibition at 1 µM: 59%

## COc1cccc(/C=N/NC(=O)c2cccnc2)c1O
Plasmodium falciparum [1]
  inhibition at 1 µM: 32%

## O=C(N/N=C/c1cccc(O)c1O)c1ccccc1
Plasmodium falciparum [1]
  inhibition at 1 µM: 30%

## O=C(N/N=C/c1cccc(O)c1O)c1cccnc1
Plasmodium falciparum [1]
  inhibition at 1 µM: 16%

## Cc1ccc(O)c(/C=N/NC(=O)c2ccc(Cl)cc2)c1
Plasmodium falciparum [2]
  IC50: 1900 nM
MRC5 [4]
  CC50: > 100 µM
Plasmodium falciparum [1]
  inhibition at 1 µM: 52%

## COc1ccc(/C=N/NC(=O)c2ccccc2)c(O)c1
Plasmodium falciparum [1]
  inhibition at 1 µM: 32%

## COc1ccc(C(=O)N/N=C/c2ccc(O)cc2O)cc1
Plasmodium falciparum [1]
  inhibition at 1 µM: 29%

## COc1ccc(C(=O)N/N=C/c2cccc(OC)c2O)cc1
Plasmodium falciparum [1]
  inhibition at 1 µM: 37%

## O=C(N/N=C/c1ccc(O)cc1O)c1ccco1
Plasmodium falciparum [1]
  inhibition at 1 µM: 13%

## COc1ccc(C(=O)N/N=C/c2ccccc2O)cc1
Plasmodium falciparum [1]
  inhibition at 1 µM: 14%

## CC(C)(C)c1ccc(C(=O)N/N=C/c2ccc(O)cc2O)cc1
Plasmodium falciparum [1]
  inhibition at 1 µM: 37%

## O=C(N/N=C/c1cccc(O)c1O)c1ccco1
Plasmodium falciparum [1]
  inhibition at 1 µM: 20%

## O=C(N/N=C/c1ccccc1O)c1ccccc1
Plasmodium falciparum [1]
  inhibition at 1 µM: 35%

## CC(=O)N/N=C/c1ccccc1O
Plasmodium falciparum [1]
  inhibition at 1 µM: 0%

## CCN(CC)c1ccc(/C=N/NC(=O)c2ccncc2)c(O)c1
Plasmodium falciparum [1]
  inhibition at 1 µM: 18%

## O=C(Cc1ccccc1)N/N=C/c1cccc(O)c1O
Plasmodium falciparum [1]
  inhibition at 1 µM: 19%

## CC(=O)N/N=C/c1cc(O)ccc1O
Plasmodium falciparum [1]
  inhibition at 1 µM: 25%

## COc1ccc(/C=N/NC(=O)c2ccc(Cl)cc2)c(O)c1
Plasmodium falciparum [1]
  inhibition at 1 µM: 8%

## O=C(N/N=C/c1cccc(O)c1O)c1ccncc1
Plasmodium falciparum [1]
  inhibition at 1 µM: 11%

## CC(C)(C)c1ccc(O)c(/C=N/NC(=O)c2ccc([N+](=O)[O-])cc2)c1
Plasmodium falciparum [2]
  IC50: 1600 nM
MRC5 [3]
  Ratio CC50/IC50: 1
MRC5 [4]
  CC50: 1.1 µM
Plasmodium falciparum [1]
  inhibition at 1 µM: 81%

## O=C(N/N=C/c1cccc(O)c1O)c1ccc(Cl)cc1
Plasmodium falciparum [1]
  inhibition at 1 µM: 13%

## COc1ccc(/C=N/NC(=O)c2ccc(C(C)(C)C)cc2)c(O)c1
Plasmodium falciparum [1]
  inhibition at 1 µM: 43%

## CC(C)(C)c1ccc(C(=O)N/N=C/c2cc(Br)ccc2O)cc1
Plasmodium falciparum [2]
  IC50: 1700 nM
MRC5 [4]
  CC50: > 100 µM
Plasmodium falciparum [1]
  inhibition at 1 µM: 52%

## CC(C)(C)c1ccc(C(=O)N/N=C/c2ccccc2O)cc1
Plasmodium falciparum [1]
  inhibition at 1 µM: 43%

## CCN(CC)c1ccc(/C=N/NC(=O)c2ccc([N+](=O)[O-])cc2)c(O)c1
Plasmodium falciparum [2]
  IC50: 1000 nM
MRC5 [3]
  Ratio CC50/IC50: 2.5
MRC5 [4]
  CC50: 2.5 µM
Plasmodium falciparum [1]
  inhibition at 1 µM: 69%

## O=C(N/N=C/c1ccc(O)cc1O)c1ccc(Cl)cc1
Plasmodium falciparum [1]
  inhibition at 1 µM: 16%

## O=C(N/N=C/c1cc(O)ccc1O)c1ccc(O)cc1
Plasmodium falciparum [1]
  inhibition at 1 µM: 4%

## O=C(N/N=C/c1ccc(O)cc1O)c1ccccc1
Plasmodium falciparum [1]
  inhibition at 1 µM: 14%

## COc1ccc(/C=N/NC(=O)c2cccnc2)c(O)c1
Plasmodium falciparum [1]
  inhibition at 1 µM: 38%

## CCN(CC)CCCC(C)Nc1ccnc2cc(Cl)ccc12 (centres undefined) [CHLOROQUINE]
MRC5 [4]
  CC50: 50 µM

## O=C(N/N=C/c1ccccc1O)c1cccnc1 [N'-(2-HYDROXYBENZYLIDENE)NICOTINOHYDRAZIDE]
Plasmodium falciparum [1]
  inhibition at 1 µM: 26%

## O=C(N/N=C/c1ccccc1O)c1ccncc1 [SALINAZID]
Plasmodium falciparum [1]
  inhibition at 1 µM: 22%

From ChEMBL document CHEMBL1147781, “Design, synthesis and in vitro antimalarial activity of an acylhydrazone library” (Bioorg Med Chem Lett, 2006)
